Structures are written as SMILES. pEC50, pIC50, pKi: −log10 of the molar value. Calls of active or inactive are those of the source. No cut-off for these calls is given here. Some results are limits rather than exact numbers.

The target of one assay is T1, Adenosine receptor A3 (Homo sapiens, UniProt P0DMS8).
T1 sequence (P0DMS8 whole entry): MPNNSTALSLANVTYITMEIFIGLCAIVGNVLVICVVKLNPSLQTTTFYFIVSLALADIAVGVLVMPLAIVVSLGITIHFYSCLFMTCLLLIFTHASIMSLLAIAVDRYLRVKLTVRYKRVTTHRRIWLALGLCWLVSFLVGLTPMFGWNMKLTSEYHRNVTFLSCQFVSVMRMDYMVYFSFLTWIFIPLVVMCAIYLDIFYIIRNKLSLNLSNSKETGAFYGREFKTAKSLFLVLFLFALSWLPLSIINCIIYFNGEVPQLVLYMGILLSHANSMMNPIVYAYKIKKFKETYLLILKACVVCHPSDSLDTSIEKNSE
The assay is described as follows: Displacement of [125I]N6-(4-amino-3-iodobenzyl)adenosine-5'-N-methyluronamide from human A3AR expressed in HEK293T cells pre-incubated for 10 mins before radioligand addition and measured 90 mins after radioligand addition by micro beta scintillation counting analysis relative to control. It is filed as cell-based, HEK-293T. A general note: In a radioligand displacement assay an active substance lowers the binding of a labelled ligand.

The target in assay [1] is T2, Sodium-dependent dopamine transporter (Homo sapiens, UniProt Q01959). Nature of the assay: Enhancing of [3H]WIN35,428 binding to recombinant human DAT expressed in HEK293 cell membranes at 10 uM pre-incubated for 10 mins before radioligand addition and measured 90 mins after radioligand addition by micro beta scintillation counting analysis relative to control.
The target of assay [2] is T3, Adenosine receptor A3 (Mus musculus) (UniProt Q61618).
T3 sequence (whole entry): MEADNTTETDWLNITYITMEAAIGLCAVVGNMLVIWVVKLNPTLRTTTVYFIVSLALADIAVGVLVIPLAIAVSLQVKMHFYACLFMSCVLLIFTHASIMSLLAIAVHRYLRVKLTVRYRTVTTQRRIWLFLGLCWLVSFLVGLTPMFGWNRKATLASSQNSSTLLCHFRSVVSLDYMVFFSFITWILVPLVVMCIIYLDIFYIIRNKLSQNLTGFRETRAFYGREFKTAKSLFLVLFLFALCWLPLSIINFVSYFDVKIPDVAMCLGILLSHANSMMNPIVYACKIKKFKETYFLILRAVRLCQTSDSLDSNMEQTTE
The assay is described as follows: Displacement of [125I]N6-(4-amino-3-iodobenzyl)adenosine-5'-N-methyluronamide from mouse A3AR expressed in HEK293T cells at 10 uM pre-incubated for 10 mins before radioligand addition and measured 90 mins after radioligand addition by micro beta scintillation counting analysis relative to control. It is filed as cell-based.

Assay [3] deals with Sodium-dependent serotonin transporter (Homo sapiens, UniProt P31645). The assay is described as follows: Inhibition of [125I]RTI-55 binding to recombinant human SERT expressed in HEK293 cell membranes preincubated for 10 mins followed by radioligand addition measured after 90 mins by micro beta scintillation counting analysis.
Assay [4] deals with Sigma intracellular receptor 2 (Rattus norvegicus, UniProt Q5U3Y7). The assay is described as follows: Displacement of [3H]DTG from rat sigma 2 receptor.
The target of assay [5] is Adenosine receptor A3 (Homo sapiens) (UniProt P0DMS8). The assay is described as follows: Agonist activity at human A3AR assessed as inhibition of cAMP formation at 10 uM relative to adenosine-5'-Nethyluronamide. (In general: Cyclic AMP is a second messenger, typically raised through Gs and lowered through Gi signalling.)
The target in assay [6] is T2, Sodium-dependent dopamine transporter. Nature of the assay: Inhibition of [3H]WIN35,428 binding to recombinant human DAT expressed in HEK293 cell membranes at 10 uM pre-incubated for 10 mins before radioligand addition and measured 90 mins after radioligand addition by micro beta scintillation counting analysis relative to control.
Assay [7] deals with Sigma non-opioid intracellular receptor 1 (Rattus norvegicus, UniProt Q9R0C9). The assay is described as follows: Displacement of [3H]Pentazocine from rat sigma 1 receptor.
Assay [8] has as its target Muscarinic acetylcholine receptor M5 (Homo sapiens, UniProt P08912). The assay is described as follows: Displacement of [3H]QNB from human muscarinic M5 receptor.
Assay [9] deals with T4, 5-hydroxytryptamine receptor 2C (Homo sapiens, UniProt P28335).
T4 sequence (P28335 whole entry): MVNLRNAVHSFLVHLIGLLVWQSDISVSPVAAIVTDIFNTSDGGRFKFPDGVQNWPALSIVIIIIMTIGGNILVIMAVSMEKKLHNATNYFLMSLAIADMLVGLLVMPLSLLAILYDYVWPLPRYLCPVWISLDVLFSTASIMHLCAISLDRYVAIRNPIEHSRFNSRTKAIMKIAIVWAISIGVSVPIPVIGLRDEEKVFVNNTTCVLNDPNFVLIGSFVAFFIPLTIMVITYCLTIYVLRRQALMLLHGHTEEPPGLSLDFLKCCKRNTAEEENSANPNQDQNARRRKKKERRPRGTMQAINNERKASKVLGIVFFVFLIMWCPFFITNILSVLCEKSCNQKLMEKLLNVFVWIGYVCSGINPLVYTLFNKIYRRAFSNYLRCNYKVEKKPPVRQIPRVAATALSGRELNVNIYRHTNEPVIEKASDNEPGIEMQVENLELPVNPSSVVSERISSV
Nature of the assay: Displacement of [3H]Mesulergine from human 5-HT2C receptor.

Assay [10] has as its target Sodium-dependent noradrenaline transporter (Homo sapiens, UniProt P23975). The assay is described as follows: Enhancing of [125I]RTI-55 binding to recombinant human NET expressed in HEK293 cell membranes preincubated for 10 mins followed by radioligand addition measured after 90 mins by micro beta scintillation counting analysis. Set-up: concentration or dose not given beside the values.

The target in assay [11] is T2, Sodium-dependent dopamine transporter. The assay is described as follows: Inhibition of recombinant human DAT expressed in HEK293 cell […] as reduction in [3H]-DA uptake incubated for 22 mins by micro beta scintillation counting analysis.
In assay [12] the target is Beta-3 adrenergic receptor (Homo sapiens, UniProt P13945). The assay is described as follows: Displacement of [3H]CGP12177 from human adrenergic beta3 receptor.
The target in assay [13] is T2, Sodium-dependent dopamine transporter. Nature of the assay: Enhancing of [3H]WIN35,428 binding to recombinant human DAT expressed in HEK293 cell membranes pre-incubated for 10 mins before radioligand addition and measured 90 mins after radioligand addition by micro beta scintillation counting analysis relative to control.
Assay [14] has the same target. The assay is described as follows: Enhancing of [125I]RTI-55 binding to recombinant human DAT expressed in HEK293 cell membranes preincubated for 10 mins followed by radioligand addition measured after 90 mins by micro beta scintillation counting analysis. Set-up: concentration or dose not given beside the values. An outline of the steps: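 Membranes of HEK-293 cells stably expressing hDAT, hNET or hSERT. […] Compound preincubated 10 min at room temperature, then [125I]23 (40-80 pM final) or [3H]26 (1-3 nM for DAT and NET, 10-13 nM for SERT) added. Incubated 90 min at room temperature in the dark, then filtered. EC50 or Ki; mean ± SEM.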

T2 sequence (Q01959 whole entry): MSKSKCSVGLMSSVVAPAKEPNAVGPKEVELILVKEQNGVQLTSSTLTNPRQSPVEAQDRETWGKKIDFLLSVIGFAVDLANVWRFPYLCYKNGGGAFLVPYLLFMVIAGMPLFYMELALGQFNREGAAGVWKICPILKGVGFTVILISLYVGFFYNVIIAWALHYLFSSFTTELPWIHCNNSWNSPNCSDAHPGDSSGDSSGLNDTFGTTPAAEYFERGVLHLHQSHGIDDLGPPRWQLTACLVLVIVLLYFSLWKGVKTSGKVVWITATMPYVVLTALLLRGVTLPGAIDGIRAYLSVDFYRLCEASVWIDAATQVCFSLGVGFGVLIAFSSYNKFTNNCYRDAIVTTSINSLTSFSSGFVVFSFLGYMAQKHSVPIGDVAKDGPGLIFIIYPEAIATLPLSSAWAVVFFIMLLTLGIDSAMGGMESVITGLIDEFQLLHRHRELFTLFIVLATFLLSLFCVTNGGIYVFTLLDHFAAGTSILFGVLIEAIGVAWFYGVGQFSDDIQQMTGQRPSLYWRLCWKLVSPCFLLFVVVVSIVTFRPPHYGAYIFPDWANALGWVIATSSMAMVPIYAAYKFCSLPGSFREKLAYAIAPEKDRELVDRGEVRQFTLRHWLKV
Sequence of Sodium-dependent noradrenaline transporter (P23975 whole entry): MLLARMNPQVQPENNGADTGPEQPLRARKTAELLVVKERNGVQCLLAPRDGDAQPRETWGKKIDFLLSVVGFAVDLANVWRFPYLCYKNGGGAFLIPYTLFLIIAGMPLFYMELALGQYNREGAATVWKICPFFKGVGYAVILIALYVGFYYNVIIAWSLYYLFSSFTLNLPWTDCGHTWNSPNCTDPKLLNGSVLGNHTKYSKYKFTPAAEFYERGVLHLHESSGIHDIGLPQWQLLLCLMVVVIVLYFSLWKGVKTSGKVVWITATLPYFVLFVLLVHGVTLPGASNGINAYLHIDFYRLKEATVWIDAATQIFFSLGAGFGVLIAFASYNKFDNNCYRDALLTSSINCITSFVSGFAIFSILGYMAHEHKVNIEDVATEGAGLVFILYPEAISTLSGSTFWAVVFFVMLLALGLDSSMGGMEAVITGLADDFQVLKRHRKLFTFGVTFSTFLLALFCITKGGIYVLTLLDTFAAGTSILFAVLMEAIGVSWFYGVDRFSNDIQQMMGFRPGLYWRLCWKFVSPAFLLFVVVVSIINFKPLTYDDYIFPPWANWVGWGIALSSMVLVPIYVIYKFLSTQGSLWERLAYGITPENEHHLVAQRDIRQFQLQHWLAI
Sequence of Muscarinic acetylcholine receptor M5 (P08912 whole entry): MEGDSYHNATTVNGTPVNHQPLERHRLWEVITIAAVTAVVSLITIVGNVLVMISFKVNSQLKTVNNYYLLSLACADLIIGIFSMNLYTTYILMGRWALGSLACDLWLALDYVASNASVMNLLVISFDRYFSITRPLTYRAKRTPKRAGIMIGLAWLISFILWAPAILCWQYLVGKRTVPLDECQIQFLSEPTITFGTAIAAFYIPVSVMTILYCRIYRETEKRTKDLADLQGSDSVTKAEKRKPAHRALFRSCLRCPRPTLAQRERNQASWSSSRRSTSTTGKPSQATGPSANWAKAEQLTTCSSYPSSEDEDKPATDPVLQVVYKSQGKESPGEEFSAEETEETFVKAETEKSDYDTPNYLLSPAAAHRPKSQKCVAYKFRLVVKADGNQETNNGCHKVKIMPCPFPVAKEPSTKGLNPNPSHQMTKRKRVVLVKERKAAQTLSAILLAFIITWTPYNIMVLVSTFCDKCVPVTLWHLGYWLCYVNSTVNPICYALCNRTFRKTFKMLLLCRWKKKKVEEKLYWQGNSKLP
Sequence of Beta-3 adrenergic receptor (P13945 whole entry): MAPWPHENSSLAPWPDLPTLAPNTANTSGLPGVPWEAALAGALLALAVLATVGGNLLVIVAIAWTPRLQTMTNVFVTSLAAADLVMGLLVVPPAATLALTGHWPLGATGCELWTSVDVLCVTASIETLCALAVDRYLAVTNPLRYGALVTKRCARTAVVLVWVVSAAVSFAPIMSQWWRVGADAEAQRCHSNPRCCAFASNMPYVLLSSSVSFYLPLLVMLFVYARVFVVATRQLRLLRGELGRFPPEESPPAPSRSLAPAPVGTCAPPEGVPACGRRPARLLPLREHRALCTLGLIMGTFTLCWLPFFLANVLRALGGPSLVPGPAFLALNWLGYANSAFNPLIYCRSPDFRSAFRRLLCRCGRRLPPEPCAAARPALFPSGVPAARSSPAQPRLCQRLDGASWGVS
Sequence of Sigma intracellular receptor 2 (Q5U3Y7 whole entry): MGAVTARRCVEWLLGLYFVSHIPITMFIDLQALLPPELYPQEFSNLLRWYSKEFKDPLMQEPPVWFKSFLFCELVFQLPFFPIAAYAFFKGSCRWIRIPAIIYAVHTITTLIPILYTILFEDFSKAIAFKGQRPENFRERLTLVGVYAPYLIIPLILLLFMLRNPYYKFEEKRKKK
Sequence of Sigma non-opioid intracellular receptor 1 (Q9R0C9 whole entry): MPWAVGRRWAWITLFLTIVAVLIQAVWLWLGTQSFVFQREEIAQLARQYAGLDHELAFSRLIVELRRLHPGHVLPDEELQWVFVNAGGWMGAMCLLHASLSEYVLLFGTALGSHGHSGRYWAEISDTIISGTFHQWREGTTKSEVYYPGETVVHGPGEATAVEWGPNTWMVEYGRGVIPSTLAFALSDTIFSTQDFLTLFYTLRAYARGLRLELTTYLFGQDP
Sequence of Sodium-dependent serotonin transporter (P31645 whole entry): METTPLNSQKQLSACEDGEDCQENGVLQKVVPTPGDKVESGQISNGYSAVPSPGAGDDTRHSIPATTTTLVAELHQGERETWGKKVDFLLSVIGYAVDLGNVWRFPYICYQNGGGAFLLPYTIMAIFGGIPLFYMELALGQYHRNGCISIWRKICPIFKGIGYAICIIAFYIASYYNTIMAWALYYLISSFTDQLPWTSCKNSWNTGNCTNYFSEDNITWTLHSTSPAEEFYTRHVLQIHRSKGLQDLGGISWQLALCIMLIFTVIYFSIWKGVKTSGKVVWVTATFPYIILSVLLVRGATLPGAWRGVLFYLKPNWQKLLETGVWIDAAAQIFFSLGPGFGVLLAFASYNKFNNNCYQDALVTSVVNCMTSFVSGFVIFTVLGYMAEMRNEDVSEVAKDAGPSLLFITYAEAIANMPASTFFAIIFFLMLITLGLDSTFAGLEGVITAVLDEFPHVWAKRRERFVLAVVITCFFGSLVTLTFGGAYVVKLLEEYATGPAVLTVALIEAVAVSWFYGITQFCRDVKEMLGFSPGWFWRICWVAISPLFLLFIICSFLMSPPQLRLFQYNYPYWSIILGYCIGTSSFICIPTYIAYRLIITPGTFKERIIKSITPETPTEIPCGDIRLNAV

The pKi is the negative decadic logarithm of the Ki, by convention in mol/L. As a reminder, the inhibition is how much of the control response was suppressed. For the compound `CNc1nc(C#Cc2ccc(Cl)s2)nc2c1ncn2[C@H]1[C@H](O)[C@H](O)[C@]2(C(=O)OCc3ccccc3)C[C@H]12`, the negative-log Ki (pKi) at Adenosine receptor A3 is 8.14; in assay [3] it was 5.25. Besides, the outcome in assay [1] was inactive. For the same compound, the inhibition in [2] came out at 48%.
For the compound `CCOC(=O)[C@@]12C[C@@H]1[C@@H](n1cnc3c(NC)nc(C#Cc4ccc(Cl)s4)cc31)[C@H](O)[C@@H]2O`, the pKi was 6.77 on Adenosine receptor A3; 5.72 in assay [4]; 5.98 in [7]; 5.42 in [8]; 6.40 in assay [9]. For the same compound, in assay [5], the Efficacy is 3.6%. The inhibition result in assay [6] was “inactive”. The Activity in assay [1] was found to be 354%. This compound also came in with an inhibition in assay [2] of 18%.
What is called pEC50 is the negative decadic logarithm of the EC50, by convention in mol/L. For orientation: pIC50 means the negative decadic logarithm of the IC50, by convention in mol/L. For the compound `CCCNc1nc(C#Cc2ccc(Cl)s2)nc2c1ncn2[C@H]1[C@H](O)[C@H](O)[C@]2(C(=O)NC)C[C@H]12`, the results for the Activity in [10] and in assay [14] were 159% and 268%, respectively. The pEC50 is 6.05 in [10] (read-out: EC50), < 6.00 in assay [13] and 5.95 in assay [14] (read-out: EC50). In addition, the pIC50 in assay [11] is < 5.06. Besides, in assay [12], the negative-log Ki (pKi) is 5.84.

The values are drawn from ChEMBL document CHEMBL4007505 (J Med Chem, 2017).
